{"source": "ChEMBL document CHEMBL1157015", "about": "“New isatin derivatives with antioxidant activity” (Eur J Med Chem, 2010)", "format_in_all_cases": "functional", "key": {"[1]": {"experiment": "Antioxidant activity against hydroperoxyl radical assessed as resorcinol equivalent by Briggs-Rauscher method", "outline": "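Briggs–Rauscher oscillating reaction run at acidic pH (ca. 2), using resorcinol as standard. Activity is expressed relative to resorcinol from the inhibitory phase of the oscillations.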"}, "[2]": {"experiment": "Antioxidant activity against ABTS radical assessed as trolox equivalent by TEAC assay", "outline": "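TEAC assay run at pH 7.4 against the ABTS radical cation. Trolox served as standard, with activity expressed relative to it.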"}, "[3]": {"experiment": "Antioxidant activity against hydroperoxyl radical assessed as inhibition time at 3.71 uM by Briggs-Rauscher method", "outline": "(§1)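 Briggs–Rauscher oscillating reaction run under acidic conditions (pH ca. 2). Read-out is the inhibitory phase induced in the oscillations.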"}, "[4]": {"experiment": "Antioxidant activity against hydroperoxyl radical assessed as inhibition time at 2.25 uM by Briggs-Rauscher method", "outline": "as §1"}, "[5]": {"experiment": "Antioxidant activity against hydroperoxyl radical assessed as inhibition time at 1.48 uM by Briggs-Rauscher method", "outline": "as §1"}, "[6]": {"experiment": "Antioxidant activity against hydroperoxyl radical assessed as inhibition time at 2.97 uM by Briggs-Rauscher method", "outline": "as §1"}, "[7]": {"experiment": "Antioxidant activity against hydroperoxyl radical assessed as inhibition time at 3.34 uM by Briggs-Rauscher method", "outline": "as §1"}}, "note": "Activity calls are given as the source filed them. No cut-off for these calls is given here."}
{"smiles": "COc1ccc(OC)c(NC(=O)C(=O)c2ccccc2NC(C)=O)c1", "values": [{"measurement": "Activity", "setting": "[1]", "result": "inactive"}, {"measurement": "Activity", "setting": "[2]", "result": "inactive"}]}
{"smiles": "COc1cc(C2(c3cc(OC)c(N)cc3OC)C(=O)Nc3ccccc32)c(OC)cc1N", "values": [{"measurement": "TIME", "setting": "[3]", "result": 0.296, "unit": "h"}, {"measurement": "Activity", "setting": "[1]", "result": 1.28, "unit": "µM"}, {"measurement": "TIME", "setting": "[4]", "result": 0.216, "unit": "h"}, {"measurement": "Activity", "setting": "[2]", "result": 1.4, "unit": "mM"}, {"measurement": "TIME", "setting": "[5]", "result": 0.154, "unit": "h"}, {"measurement": "TIME", "setting": "[6]", "result": 0.24, "unit": "h"}, {"measurement": "TIME", "setting": "[7]", "result": 0.269, "unit": "h"}]}
